# What was measured:
# [1] = molecular target: T1, Cannabinoid receptor 2 (Homo sapiens, UniProt P34972); experiment: Inverse agonist activity at human CB2 receptor transfected in CHO cells assessed as increase in forksolin stimulated cAMP production at 1 uM by scintillation counting analysis relative to control; format: functional, cell-based
# [2] = test system: CHO; experiment: Selectivity ratio of Ki for human CB1 receptor expressed in CHO cell membranes to Ki for human CB2 receptor expressed in CHO cell membranes; format: cell-based
# Summary of the method: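 CHO membranes with human CB1 or CB2 in 50 mM Tris-HCl, 0.5% BSA, pH 7.4, 5 mM MgCl2, with 1 mM (CB1) or 2.5 mM (CB2) EDTA. Competition against 0.5 nM [3H]CP-55,940 at 30 °C for 90 min (CB1) or 60 min (CB2). GF/C filtration, scintillation counting. Ki from IC50 by Cheng–Prusoff; mean ± SEM, n = 4.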
# [3] = molecular target: T1, Cannabinoid receptor 2; experiment: Inverse agonist activity at human CB2 receptor transfected in CHO cells assessed as increase in forksolin stimulated cAMP production by scintillation counting analysis; format: functional, cell-based
# Summary of the method: (§1)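 Human CB2-transfected CHO cells detached with trypsin, 1 × 10^6 cells/assay, with forskolin and compound over a concentration curve. cAMP measured by [3H]-cAMP competition: 150 min at 4 °C, charcoal, centrifugation, supernatant counted. Expressed as % increase of forskolin-stimulated cAMP and fitted for EC50; three independent experiments in duplicate.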
# [4] = molecular target: T1, Cannabinoid receptor 2; experiment: Inverse agonist activity at human CB2 receptor transfected in CHO cells assessed as increase in forksolin stimulated cAMP production at 10 uM by scintillation counting analysis relative to control; format: functional, cell-based
# [5] = molecular target: Cannabinoid receptor 1 (Homo sapiens, UniProt P21554); experiment: Displacement of [3H]CP-55,940 from human CB1 receptor expressed in CHO cell membranes after 90 mins by scintillation counting analysis
# [6] = molecular target: T1, Cannabinoid receptor 2; experiment: Displacement of [3H]CP-55,940 from human CB2 receptor expressed in CHO cell membranes after 60 mins by scintillation counting analysis
# [7] = molecular target: T1, Cannabinoid receptor 2; experiment: Antagonist activity at human CB2 receptor transfected in CHO cells assessed as inhibition of WIN 55,212-2 mediated suppression of forksolin induced cAMP production by scintillation counting analysis; format: functional, cell-based
# Summary of the method: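 Human CB2-transfected CHO cells, 1 × 10^6 cells/assay, forskolin-stimulated, with WIN 55,212-2 (20 nM) plus compound over a concentration range. cAMP read by [3H]-cAMP competition: 150 min at 4 °C, charcoal separation, scintillation counting. IC50 derived from reversal of the WIN 55,212-2 inhibition; mean ± SEM of three experiments in duplicate.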
# [8] = molecular target: T1, Cannabinoid receptor 2; experiment: Partial agonist activity at human CB2 receptor transfected in CHO cells assessed as forksolin stimulated cAMP production by scintillation counting analysis relative to control; format: functional, cell-based; summary of the method: as §1
# T1 sequence (P34972 whole entry): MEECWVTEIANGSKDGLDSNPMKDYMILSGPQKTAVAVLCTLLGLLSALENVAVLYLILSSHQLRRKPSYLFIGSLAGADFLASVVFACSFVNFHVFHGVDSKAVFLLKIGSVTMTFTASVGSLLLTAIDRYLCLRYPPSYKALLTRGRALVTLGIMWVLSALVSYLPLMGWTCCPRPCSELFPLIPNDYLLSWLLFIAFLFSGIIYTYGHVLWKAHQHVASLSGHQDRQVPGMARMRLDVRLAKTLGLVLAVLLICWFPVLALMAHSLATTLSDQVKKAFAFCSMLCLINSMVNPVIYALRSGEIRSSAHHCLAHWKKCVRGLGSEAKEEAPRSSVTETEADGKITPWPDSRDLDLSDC
# Sequence of Cannabinoid receptor 1 (P21554 whole entry): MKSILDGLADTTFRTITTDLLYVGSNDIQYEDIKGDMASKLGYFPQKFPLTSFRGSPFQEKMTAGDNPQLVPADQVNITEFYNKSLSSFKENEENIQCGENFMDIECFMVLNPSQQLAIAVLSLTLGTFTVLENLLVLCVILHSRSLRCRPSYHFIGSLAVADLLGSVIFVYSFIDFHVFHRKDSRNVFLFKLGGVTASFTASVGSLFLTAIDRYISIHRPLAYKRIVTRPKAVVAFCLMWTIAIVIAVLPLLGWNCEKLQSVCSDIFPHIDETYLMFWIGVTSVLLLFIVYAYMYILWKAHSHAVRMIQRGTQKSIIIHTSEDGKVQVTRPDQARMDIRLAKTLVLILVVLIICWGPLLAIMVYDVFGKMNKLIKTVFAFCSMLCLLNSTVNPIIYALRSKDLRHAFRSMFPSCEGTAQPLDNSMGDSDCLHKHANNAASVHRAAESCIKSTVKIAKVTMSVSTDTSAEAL
SMILES,Emax [1] [%],Ratio Ki [2],EC50 [3] [nM],Emax [4] [%],Ki [5] [nM],Ki [6] [nM],IC50 [7] [nM],Emax [8] [%]
CCCCCn1cc(C(=O)NC23CC4CC(CC(C4)C2)C3)c(=O)n2nc(-c3ccc(OC)cc3)nc12,53,79,858,132,3720,47,128,
CCCCCn1cc(C(=O)NC2CCCCC2)c(=O)n2nc(SC)nc12,,> 14,,,> 10000,716,,
CCCCCn1cc(C(=O)NC2CCCCC2)c(=O)n2nc(N3CCOCC3)nc12,,,,,> 10000,> 10000,,
CCCCCn1cc(C(=O)NC23CC4CC(CC(C4)C2)C3)c(=O)n2nc(-c3ccc(Cl)cc3)nc12,,462,637,223,5220,11.3,24.6,
C=CCN(CC=C)c1nc2n(CCCCC)cc(C(=O)NC34CC5CC(CC(C5)C3)C4)c(=O)n2n1,,> 63,,,> 10000,158,,
CCCCCn1cc(C(=O)NC2CCCCC2)c(=O)n2nc(N(C)Cc3ccccc3)nc12,,> 7,,,> 10000,1330,,
CCCCCn1cc(C(=O)NC23CC4CC(CC(C4)C2)C3)c(=O)n2nc(-c3ccc(C)cc3)nc12,,223,652,256,1520,6.8,12.6,
CCCCCn1cc(C(=O)NC2CCCCC2)c(=O)n2nc(N3CCN(C)CC3)nc12,,> 188,,,> 10000,> 10000,,
CCCCCn1cc(C(=O)NC23CC4CC(CC(C4)C2)C3)c(=O)n2ncnc12,53,36,,132,,,,57
CCCCCn1cc(C(=O)NC23CC4CC(CC(C4)C2)C3)c(=O)n2nc(-c3ccccc3)nc12,53,146,161,132,,,8.6,
CCCCCn1cc(C(=O)NC2CCCCC2)c(=O)n2nc(-c3ccc(Cl)cc3)nc12,,40,,,4720,117,,
CCCCCn1cc(C(=O)NC23CC4CC(CC(C4)C2)C3)c(=O)n2nc(N3CCOCC3)nc12,53,140,670,132,> 10000,53,162,
CCCCCn1cc(C(=O)NC2CCCCC2)c(=O)n2nc(-c3ccc(OC)cc3)nc12,,61,,,5850,96,,
CCCCCn1cc(C(=O)NC2CCCCC2)c(=O)n2nc(C)nc12,,1,,,488,674,,
CCCCCn1cc(C(=O)NC23CC4CC(CC(C4)C2)C3)c(=O)n2nc(-c3cccnc3)nc12,,> 44,,,> 10000,228,,
Cc1c(C(=O)c2cccc3ccccc23)c2cccc3c2n1[C@H](CN1CCOCC1)CO3,53,,,132,,,,
CCCCCn1cc(C(=O)NC23CC4CC(CC(C4)C2)C3)c(=O)n2nc(-c3ccco3)nc12,53,26,771,132,1170,45,124,
CCCCCn1cc(C(=O)NC2CCCCCC2)c(=O)n2nc(-c3ccccc3)nc12,53,52,849,132,2480,48,142,
CCCCCn1cc(C(=O)NC23CC4CC(CC(C4)C2)C3)c(=O)n2nc(N(C)Cc3ccccc3)nc12,53,> 476,453,132,> 10000,21,29,
CCCCCn1cc(C(=O)NC23CC4CC(C)(CC(C)(C4)C2)C3)c(=O)n2ncnc12,53,25,88,132,622,25,,60
CCCCCn1cc(C(=O)NC2CCCCCC2)c(=O)n2nc(N3CCN(C)CC3)nc12,,> 10,,,> 10000,982,,
CCCCCn1cc(C(=O)NC23CC4CC(CC(C4)C2)C3)c(=O)n2nc(C)nc12,53,1,2080,132,471,383,865,
CCCCCn1cc(C(=O)NC2CCCCC2)c(=O)n2nc(-c3ccc(C)cc3)nc12,53,> 323,464,132,> 10000,31,79,
CCCCCn1cc(C(=O)NC23CC4CC(C)(CC(C)(C4)C2)C3)c(=O)n2nc(-c3ccccc3)nc12,,77,489,243,653,8.4,18.4,
CCCCCn1cc(C(=O)NC23CC4CC(CC(C4)C2)C3)c(=O)n2nc(SC)nc12,53,> 213,494,132,> 10000,47,139,
CCCCCn1cc(C(=O)NC2CCCCC2)c(=O)n2nc(-c3ccccc3)nc12,53,75,756,132,3210,43,111,
CCCCCn1cc(C(=O)NC2CCCCCC2)c(=O)n2nc(-c3ccc(C)cc3)nc12,53,289,393,132,6350,22,64,
CCCCCn1cc(C(=O)NC2CCCCCC2)c(=O)n2ncnc12,,1,,,717,514,,
C=CCN(CC=C)c1nc2n(CCCCC)cc(C(=O)NC3CCCCC3)c(=O)n2n1,,> 7,,,> 10000,1350,,
CCCCCn1cc(C(=O)NC2CCCCCC2)c(=O)n2nc(N3CCOCC3)nc12,,> 18,,,> 10000,566,,
